Test results as given in PubChem BioAssay AID720702 (The Scripps Research Institute Molecular Screening Center, 2013).
Out of some 370,000 compounds screened, about 1,200 (0.32%) were called active.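 How the source made its calls: active means inhibition above the mean of all tested compounds plus 3 SD, set per campaign (cut at about 25% in these data); inactive means the rest.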 Many of the other results were omitted from the sample, so actives are more common in it than they were.

The compounds below were run against Tyrosyl-DNA phosphodiesterase 2 (Homo sapiens) (UniProt O95551) (assay: human TDP2 enzyme inhibitors, primary screen, biochemical, epi absorbance, recombinant enzyme (AID 720702;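 further: 0% = DMSO with enzyme and 100% = buffer with substrate but no TDP2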)). Settings: recombinant TDP2, T5PNP hydrolysis, p-nitrophenol absorbance 415 nm; at 12.8 µM; active compounds read high.
Tyrosyl-DNA phosphodiesterase 2 (Homo sapiens), sequence (O95551 whole entry, looked up): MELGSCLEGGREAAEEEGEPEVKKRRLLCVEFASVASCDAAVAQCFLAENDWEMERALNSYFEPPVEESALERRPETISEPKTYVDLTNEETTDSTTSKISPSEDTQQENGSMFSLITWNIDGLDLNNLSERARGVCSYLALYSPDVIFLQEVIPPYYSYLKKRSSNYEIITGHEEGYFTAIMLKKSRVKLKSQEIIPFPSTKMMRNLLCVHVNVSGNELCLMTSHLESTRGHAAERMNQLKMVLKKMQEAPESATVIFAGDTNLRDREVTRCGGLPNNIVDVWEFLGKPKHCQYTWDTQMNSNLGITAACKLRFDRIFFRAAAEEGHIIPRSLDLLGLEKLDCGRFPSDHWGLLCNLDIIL
Procedure, shortened: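 System – recombinant human TDP2 · Quantity – TDP2 enzyme at 120 nM final · Doses – single concentration, 12.8 µM nominal, with 1% DMSO · Incubation – 2 h at 37 °C · Measured by – epi absorbance of p-nitrophenol freed from T5PNP by hydrolysis · Read-out – % inhibition relative to enzyme-containing and enzyme-free wells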

inhibition, active:
Oc1ccc(N=Cc2sc3ccccc3c2Cl)cc1 28.4%, Cc1ccc(Cl)cc1NC(=O)CN1CCN(S(=O)(=O)N2CCOCC2)CC1 27.6%, COc1ccc2c(c1)c(=Cc1ccc(N(C)C)cc1)c1cc(-c3ccccc3)[n+](C)n12 28.4%, Cc1cc(C)c(S(=O)(=O)NN=C2c3ccccc3[C@H]3Cc4csc[n+]4[C@@H]23)c(C)c1 25.7%, COc1ccc2c(c1)C(C)=CC(C)(C)N2C(=O)Nc1ccccc1 41.9%, CC(C)Cn1c(N)c(C(=O)NCc2cccs2)c2nc3ccccc3nc21 62.4%, COCCN1C=C2C(=O)C(C)(OC(=O)C3CCCC3)C(=O)C=C2C=C1c1ccsc1 (stereo not drawn) 31.4%, Clc1ccc(C2=CSC3=Nc4cccc5cccc(c45)N23)cc1 65.8%, CC(=O)N(C1=C(Cl)C(=O)c2ccccc2C1=O)c1ccc(C(=O)O)cc1 42.4%, O=S(=O)(Nc1ccc(O)c2ccccc12)c1ccc(OC(F)(F)F)cc1 46.3%, CC(=O)c1ccc(S(=O)(=O)N2CCC3(CC2)OCCO3)cc1 25.2%, O=C(NC1=CC(=O)c2ccccc2C1=O)c1ccccc1 44.5%, CCOc1ccc(C(c2c(C)[nH][nH]c2=O)c2c(C)[nH][nH]c2=O)cc1OCC 25.3%, NC1=CC(=O)C(=O)c2cccnc21 70.4%, Cc1[nH][nH]c(=O)c1C(c1ccc(-c2ccc(Cl)cc2)o1)c1c(C)[nH][nH]c1=O 30%, O=Cc1cn(-c2ccccc2)nc1-c1ccccn1 31.4%, CCOC(=O)c1ccc(NC2Nc3cc(C)nn3S2)cc1 (stereo not drawn) 26.6%, COCCNC(=O)c1ccc(S(=O)(=O)c2ccc(Cl)cc2)c(NC(C)=O)c1 27.5%

inhibition, inactive:
CCN(CC)CCCNC(=O)CCn1nc(-c2ccc(Cl)cc2)ccc1=O -8.35%, O=C(NN1C(=O)C2C3C=CC(O3)C2C1=O)c1ccccc1 (stereo not drawn) -12.4%, Cc1ccc(C)c(OCCC(=O)OCC(=O)N2CCN(c3ccccc3)CC2)c1 -10.4%, COc1ccc(-n2c(SCC(=O)Nc3ccc4c(c3)OCCO4)nnc2-c2ccc(Cl)cc2)cc1 -7.72%, COc1cccc(NC(=O)[C@H](Cc2c[nH]c3ccccc23)NC(=O)[C@@H]2Cc3ccccc3CN2)c1 -6.32%, O=C(NCc1ccccc1)[C@H]1CCCN1C(=O)[C@@H]1CCCN1C(=O)c1ccc(Cl)cc1Cl -1.81%, CCOc1ccc(C(C)NC(=O)CN2C(=O)NC3(CCCCC3)C2=O)cc1OCC (stereo not drawn) -6.82%, COc1ccc(-c2ccc3nnc(SCC(=O)Nc4ccc(NC(C)=O)cc4)n3n2)cc1 -3.62%, CCCCNC(=O)C(C)N(CCN(C)C)C(=O)CCCCCN1C(=O)NC(c2ccc(Cl)cc2)C(C(=O)OCc2ccccc2)=C1C (stereo not drawn) -0.25%, NC(=O)c1ccsc1NC(=O)COC(=O)COc1ccc(C=O)cc1 2.52%, CC(C)(C)N(Cc1ccccc1)C(=O)COC(=O)CCc1c[nH]c2ccccc12 -14.4%, COc1ccc(CCC(C)N2CCc3ccccc3C2)cc1 (stereo not drawn) -2.33%, C/C(=N/O)c1ccc(N2C(=O)C3C4C=CC(C3C2=O)C2C3C(=O)N(c5ccc(/C(C)=N/O)cc5)C(=O)C3C42)cc1 (stereo not drawn) -7.03%, N#C/C(C(=O)N1CCOCC1)=C1/SC(Cc2ccc(F)cc2)C(=O)N1c1ccccc1 (stereo not drawn) 2.43%, CCN1C(=O)c2cccc3c(S(=O)(=O)Nc4ccccc4O)ccc1c23 -2.02%, CCOc1ccc(C(CC(=O)O)NC(=O)C23CC4CC(CC(C4)C2)C3)cc1OC (stereo not drawn) 0.7%, COc1ccc(N2CCN(CCNS(=O)(=O)c3ccc(Cl)s3)CC2)cc1 -1.58%, O=C(COC(=O)CCc1c[nH]c2ccccc12)Nc1cccc(Cl)c1 9.41%, COCCCNC(=O)c1ccc(CNS(=O)(=O)c2ccc(NC(C)=O)cc2)cc1 -0.2%, CN(C)c1ccc(C(CC(=O)O)C(=O)O)cc1 (stereo not drawn) -4.74%, O=S(=O)(c1ccc2c(c1)OCCCO2)N1CCN(S(=O)(=O)c2c(F)cccc2F)CC1 -13.6%, O=C1C(Cl)=C(Oc2ccccc2)C(=O)c2ccccc21 3.22%, COC(=O)c1ccc(C2C(Oc3ccccc3C)C(=O)N2CCc2ccc(OC)c(OC)c2)cc1 (stereo not drawn) -12.5%, O=C1OC(Oc2ccc(Br)cc2)(c2ccccc2)c2ccccc21 (stereo not drawn) -5.92%, Nc1nc2n(n1)C(c1ccco1)CC(c1ccc(Cl)c(Cl)c1)N2 (stereo not drawn) -12.1%, CCOc1ccc(N(CC(=O)Nc2c(C)n(C)n(-c3ccccc3)c2=O)S(=O)(=O)c2ccc(Cl)s2)cc1 -6.34%, Cc1c(C)c(C)c(S(=O)(=O)N2CCC3(CC2)OCCO3)c(C)c1C 5.93%, COc1cccc(Cn2cc(COC(=O)Nc3ccc(F)cc3)nn2)c1 4.69%, c1ccc(Cc2cc[n+](Cc3ccccc3)cc2)cc1 6.8%, N[C@@H](Cc1ccccc1)C(=O)N1CCC[C@@H]1C(=O)N1CCC2CCN(S(=O)(=O)c3ccccc3)CC21 (stereo partly drawn) 2.14%, CCCS(=O)(=O)NC(=O)C1(C)CCN(C(=O)c2sccc2C)C1 (stereo not drawn) -5.34%, O=C(NCc1ccc(Cl)cc1)C(=O)NCC1CCCN1S(=O)(=O)c1cccs1 (stereo not drawn) 6.77%, CCCCC(=O)N[C@@H]1CC[C@@]23CCCN2C(=O)CCC[C@H]3[C@H]1C -3.42%, CCOC(=O)N1CCC(NC(=O)Cc2cn(C)c3ccccc23)CC1 -2.66%, O=c1[nH][nH]c(C(F)(F)F)c1C=NCc1ccccc1Cl 4.32%, CCC[C@H]1C(=O)CC[C@@]23CCCN2C(=O)CCC[C@@H]13 2.8%, Cc1nn2cc(-c3ccc(Cl)cc3)cnc2c1Br 4.6%, O=C(CSc1ccc(-c2ccccn2)nn1)Nc1ccccc1 -4.03%, Cc1ccc(NC(=O)Cc2nnc(SCC(=O)Nc3nncs3)n2C)cc1 9.72%, CN(C)C(=O)N1CCN(C(=O)[C@@H](Cc2ccccc2)NC(=O)[C@H]2O[C@@H](n3ccc(N)nc3=O)[C@H](O)[C@@H]2O)CC1 8.58%, CCCn1c2ccccc2c2cnn(CC(=O)NCCCN3CCCCC3CC)c(=O)c21 (stereo not drawn) -29.8%, CC(C)C(C#CC1CC1)N(Cc1ccc2c(c1)OCO2)C(N)=NC(=O)/C=C/c1cccc(C(F)(F)F)c1 (stereo not drawn) 4.77%, CC1CCCCC1NC(=O)c1cc(=O)[nH]c2ccccc12 (stereo not drawn) 6.87%, CCSC(C)CC1C/C(=N/O)c2c(C)noc2C1 (stereo not drawn) 4.33%, Cc1nc([N+](=O)[O-])cn1CC(=O)Nc1ccc(Cl)cc1 7.84%, CCCCc1c(O)nc2n(c1=O)CCS2 7.5%, COC(CNC(=O)[C@H](Cc1ccccc1)NC1(C(=O)NC2CCCCC2)CCCCC1)OC -1.87%, O=S(=O)(Cc1noc(-c2ccc(OC(F)(F)F)cc2)n1)c1ccc(F)cc1 1.13%, O=C1C(=O)N(Cc2ccc(-c3ccsc3)cc2)c2ccc(OC(F)(F)F)cc21 3.8%, O=C(Nc1ccccc1F)C1C2C=CC3(O2)C1C(=O)N(c1cccnc1)C3C(=O)NC1CCCCC1 (stereo not drawn) -0.47%, O=C(Nc1cccc2c1CCCC2)C1CCN(C(=O)NC2CCCCC2)CC1 1.74%, CCOc1ccc(Oc2c(Cl)cnn(-c3ccc(C)cc3)c2=O)cc1 -6.6%, COc1ccccc1CCn1cnc(-c2ccccc2)c1C(C)C -1.89%, COc1ccc(NC2=CC(=S)NC(C)(C)C2)cc1 -0.55%, COc1ccc(CCNC(=O)COc2ccc3c(c2)OCO3)cc1 -6.66%, COc1cc(/C=C/C(=O)n2cnc3ccccc32)cc(OC)c1OC -7.12%, Cc1ccc2nc(-c3ccc(NC(=O)CN(C)S(=O)(=O)c4ccccc4)cc3)sc2c1 -18.6%, Brc1ccc(COCCc2cn(Cc3ccccc3)c3ccccc23)cc1 -2.78%, CCOC(=O)c1c(C)n(C)c2ccc(OC)c(NS(=O)(=O)CC)c12 -7.66%, COC(=O)[C@]12C[C@H](CC(=O)NCCc3ccccc3OC)C(=O)N(Cc3ccccc3)C1=C[C@H](C(C)C)O[C@@H]2C1CC1 -7.01%, Cc1ccc(-c2nc(CS(=O)CC(=O)N3CCN(c4ncccn4)CC3)c(C)o2)cc1 (stereo not drawn) 0.23%, Cc1ccc(C)c(CN2CCC(CNC(=O)C3CCCN(c4ncnc5c4nc4n5CCCCC4)C3)CC2)c1 (stereo not drawn) -0.02%, CCCCNC(=O)C[C@H]1C[C@@]2(C(=O)OC)C(=C[C@H](COCc3ccccc3)O[C@@H]2C)N(Cc2ccc(Cl)cc2Cl)C1=O -0.01%, Fc1ccc2nc(COCc3nc4ccc(F)cc4[nH]3)[nH]c2c1 -1.58%, O=C(OCc1ccccc1)N1CCC2CC1c1ccc(-c3ccc4c(c3)OCO4)cc12 (stereo not drawn) -3.35%
